Test results: the RNAGym collection of RNA variant scans (doi:10.1101/gad.245936.114)
Variants at the floor of the assay were thinned out.

B1: tRNA (parent)
chain: CUCUCGGUAGCCAAGUUGGUUUAAGGCGCAAGACUUUAAUUUAUCACUACGAAAUCUUGAGAUCGGGCGUUCGACUCGCCCCCGGGAGAUUUUUUCCUCGAGCAA

Variants of: B1
Assay: nonsense suppression (GFP-seq) (ratio to wild type); higher = more function; SUP4oc tRNA, yeast GFP reporter sort-seq
Procedure, shortened: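 Each variant's nonsense suppression (GFPSEQ) is a cell-share-weighted bin median GFP/RFP relative to the unmutated parent tRNA. Yeast with genome-integrated tRNA variants from a ~3% random-mutation library, a galactose-driven GFP ochre reporter and RFP were grown in raffinose/galactose medium with 80 mg/L adenine, then sorted into GFP/RFP bins for Illumina sequencing. Variants needed ≥100 reads and ≥30 cells.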

Variant	nonsense suppression
U55G A74U	≤ 0.026
A54G C79U	0.0263
A54U A89C	≤ 0.026
A54G U71A	≤ 0.026
A30U C64U	≤ 0.026
A33U U57C A62G	≤ 0.026
U55A U70C	≤ 0.026
A31G C34U	≤ 0.026
G32A U76G	≤ 0.026
A33U A60U	0.204
A54U U76C	1.08
A31G C82U	0.25
C34G U71G	≤ 0.026
A54U U63A	0.864
A54U U63G	0.659
A54U U63C	0.798
A31C U76G	≤ 0.026
A31G G84A	≤ 0.026
A33G C80U	0.0422
A54C G86C	0.0725
U35C G73A	≤ 0.026
A33C C56A G78A	≤ 0.026
U55A A60C C75U G78C C79G A89G	≤ 0.026
G32C A62U G65C C80A G88A	≤ 0.026

Variant	nonsense suppression
A54U G69C C81G	≤ 0.026
C34G G86U	≤ 0.026
C34U A60G	0.0428
A31U	0.177
A31G	1.08
A33G U63A	0.031
A33G U63C	0.11
U55C G73A	0.0331
U55C G73U	0.0422
A30U	0.575
A54U C81A	≤ 0.026
C34A U63A C82G	≤ 0.026
A31U U57A	0.963
A33C U57G C64G	≤ 0.026
A54C G85C	0.0904
U55G A89U	≤ 0.026
A31C G84U	≤ 0.026
G32C A62G C80U	≤ 0.026
G32A U70A C72A	≤ 0.026
A31C A60U	0.222
U55A G85C	≤ 0.026
A31U A60C G66C U70A G85A	≤ 0.026
C34U G61A	0.0297
C34U G61C	0.0481

Variant	nonsense suppression
C34U A60C C72A	≤ 0.026
A33G A54U	0.0526
A33G G85C	0.0351
A30U A89U	0.0434
U35G G85U	≤ 0.026
A31C A62G G78A	≤ 0.026
C34G C64U	≤ 0.026
C34G G61A	0.0334
C34G G61C	≤ 0.026
A31G A33G C56A G65U	≤ 0.026
A33U G85A	0.0389
A30U C77U	≤ 0.026
A30U C77G	0.0332
A31G C79U	0.77
U55C G66A	0.0631
A30U U55G G78C A89C	≤ 0.026
A31U G85A	0.164
C34U U35G U57C G61A C82U	≤ 0.026
U55C G86A	0.0315
U55C G86C	0.164
A30U A60U C68U	0.0354
G32C C81G	≤ 0.026
A31G A74U	0.029
A33G A87U G88U	≤ 0.026

Variant	nonsense suppression
A54C C64U	0.0402
G32C C34G U35C	≤ 0.026
A31G U35A	0.0292
A31G U35C	0.0321
A31U G73U	≤ 0.026
C34U U63C G85C	≤ 0.026
A54C C81U	0.21
A31C U57A	0.219
U55C U76A	0.15
A31G G73A	0.366
C34G U55C	0.276
C34U G59U	≤ 0.026
A31G C77A	≤ 0.026
U35C A74G	≤ 0.026
U35G C68G C82U	≤ 0.026
A54C A60U	1.09
A54C A60G	0.0773
A31G C83A	0.0481
A31G C83U	0.0743
A30U G84U	0.423
C34U C77G C79G A89U	≤ 0.026
U55A U76A G86A	≤ 0.026
A54U G67A	0.0673
U55C C75U	0.903

Variant	nonsense suppression
U55C C75A	1.05
U55C C75G	1.16
C34A U55A C80A	≤ 0.026
A30U G67A G73U A74G C81A	≤ 0.026
A33U U63A	0.0268
A33G A87G	0.0348
A31C A60U C75A	1.23
A54U G61A	0.611
A54U G61U	1.16
U35C C83G	≤ 0.026
A31U C81U	0.0322
A33C U55C C56U G66U C79G	≤ 0.026
U55C U63A C75G	0.0265
A33G U57A U76C	≤ 0.026
A30U G69U C80U	≤ 0.026
A31U C64U C72U	≤ 0.026
C34U A54C C56G G73A G88C	≤ 0.026
A31G U71A G73A C77U	≤ 0.026
A30G U76A	0.043
A31G G61C	0.275
A31G G61A	0.8
C34U U70A	≤ 0.026
A31G U63C	0.333
A31G U63A	0.684

Variant	nonsense suppression
A31G U63G	0.0741
U55C G84U	0.0453
A30G U71C	0.035
A33C U35C C83A	≤ 0.026
A30U A74C	0.0264
A30U A74U	0.0497
U55C U58A G67U	≤ 0.026
A54G C72A	≤ 0.026
A33G G88C	≤ 0.026
A31C G59C	≤ 0.026
A54U G85C	0.208
A54U G85U	1.01
U35C U63G	0.0352
A33G	0.346
A33U	0.0699
A54G G67C	≤ 0.026
A30U A62G C81G	≤ 0.026
A31G G67U A74G U76G C81A	≤ 0.026
A31U A62U	0.0539
A54C U58A	0.135
C34U G69A A89C	≤ 0.026
A31C G32U	≤ 0.026
A30U U35G G65U	≤ 0.026
A54C C82U	0.211

Variant	nonsense suppression
U35C G61A	0.0378
A31U C81A C82G	≤ 0.026
A33U U55G	0.167
C34G U57A	≤ 0.026
A54U C56G C72A	≤ 0.026
A30U A60G	0.27
A30U A60U	0.769
U55C A87C	0.0719
A31C G61A C75G	≤ 0.026
G32C C56G A60C	0.275
C34G G69C	≤ 0.026
A31C G66C G85U	≤ 0.026
C34A G69A	≤ 0.026
A54G G61A U76C C77G	≤ 0.026
A30U A54C	0.0467
A33G C79U	0.0403
C34G G78A C81G	≤ 0.026
A30U C68G	≤ 0.026
A33G A74C C80A	≤ 0.026
A33U U71A	≤ 0.026
A54C G84U	0.0301
A33C U71G G86A	≤ 0.026
A33G U55A A74C	≤ 0.026
A30U G61A	0.0365

Variant	nonsense suppression
A33G U58A	≤ 0.026
A54C C75G	1.15
A54C C75U	1.22
A33U G69C G73A	≤ 0.026
A31G G67C G85A	≤ 0.026
C34U C81A G88C	≤ 0.026
G32U C56G	0.207
C34U A62G	≤ 0.026
U35C U70A	≤ 0.026
C34G C72A	≤ 0.026
U55A G67U	≤ 0.026
A54U A62G	0.0321
A30U C82G	≤ 0.026
A31U U55C	0.0547
G32U A54C C81G	≤ 0.026
A54C C68G	≤ 0.026
G32U U70C	≤ 0.026
C34U A74C C79A	≤ 0.026
A31U U70C	≤ 0.026
A31U U70A	≤ 0.026
A31G U57C G78A G86A	≤ 0.026
C34A C68A A87U	≤ 0.026
U55G U63G U71C G88A	≤ 0.026
C34G G78C	≤ 0.026

Variant	nonsense suppression
A31U U63G	0.0763
A31U U63A	0.0391
A33U C75A	0.192
G32U U55G A62C	≤ 0.026
C56A G65C	≤ 0.026
U55A A74C G88A	≤ 0.026
G32C U63C	≤ 0.026
A54C U71G	≤ 0.026
A54C U71C	0.0406
A30U U58A G78U	0.776
U55C G88C	0.0568
A33U U55C U63A U70C	≤ 0.026
A31U G61U	0.0345
C34G C81A	≤ 0.026
U55C A74G	0.144
A30U G85A	0.52
A30U G85U	0.0315
A31G C34G U76G	≤ 0.026
G32U U76C	≤ 0.026
U35G G59U A60G	≤ 0.026
A31C C72G G78U	≤ 0.026
A31G U57A	0.136
A54C G78A	0.107
C34A G65C G85C	≤ 0.026

Variant	nonsense suppression
A30U G32U C56A U58G	1.11
A31U U76A	0.0413
G32U U71C G84A	≤ 0.026
A31U A60U	0.647
A31U A60C	0.0348
A30U C81A	0.0383
C34A A87G	≤ 0.026
U55C	1.09
U35A U57G C81U G85C A87U	≤ 0.026
C34A U55C G66A	≤ 0.026
A54C C80G	0.0733
A54C C80U	0.194
A33G G59A C77A C83A G88A	≤ 0.026
A31G U71G	≤ 0.026
C34A A54U U71A C75A	≤ 0.026
A33C G61U G66U	≤ 0.026
G32A A62G U71G G78A G85A	≤ 0.026
A31U C56A U70C A89G	≤ 0.026
A30U A31U	0.035
A30U A31G	0.25
U55C C64G	0.0515
A54U C56A C72U	≤ 0.026
A31U C75A	0.758
U35G U55C G61C G73U	≤ 0.026

Variant	nonsense suppression
A30U A31U C80A	≤ 0.026
A54C G73C	0.0591
U35A U70C G73U C81U	≤ 0.026
U55G U63A G86C	≤ 0.026
U55C U63A	0.244
U55C U63C	0.156
U55C U63G	≤ 0.026
A54U A60C	0.279
A54U A60U	0.965
A31U U55G G67C	≤ 0.026
C34U G65A U70A	≤ 0.026
A31U A60C C75A	0.184
A31U G59A C80U	≤ 0.026
A33C U55C C64G U76C	≤ 0.026
G32A C79A G88A	≤ 0.026
A31G A33G U55C G61A	0.727
A30U C79G	≤ 0.026
A30U C79U	0.144
A54C G61C	0.216
A54C G61A	0.334
A54C U76G A89G	≤ 0.026
G32U C79A	≤ 0.026
A54C A87G	0.59
A30U U55C A87C A89U	0.0456

Variant	nonsense suppression
A54G G73A	0.122
A30U U76G	0.0538
A54C U76C	0.232
A33G U76C	0.0419
A33G U76G	≤ 0.026
U55C U57C	0.026
A33U G73C	≤ 0.026
A30U U58A	0.89
A33G G66C	0.0263
A31G A87G	0.762
A54C A74G	0.0575
A54C A74C	≤ 0.026
A31C C56G	≤ 0.026
U55C C77A	0.0479
A31G A54C	0.0977
A31G A54U	0.627
G32U U63A C82U	0.0283
A33C U63A	≤ 0.026
U55C G61A	0.194
A31U G59C	≤ 0.026
A54U	1.04
A54C	1.16
G32U G66A	≤ 0.026
A33G G86C	0.0374

Variant	nonsense suppression
U55C C83G	0.0314
A54C G67U	≤ 0.026
A54U C79U	0.571
U55A C56A C64A U70C	≤ 0.026
A31G U70C	0.0279
U35C C77A G85C	≤ 0.026
U35G C56A G61U U63A	≤ 0.026
A33C C56A U58G G85U	≤ 0.026
A30U G69C C72U	≤ 0.026
A33U C34U	≤ 0.026
A31G C75A	1.06
A31G C75U	1.05
U55C C79U	0.183
U55C C79G	0.035
G32C U76A	≤ 0.026
A33G A54G A74C	≤ 0.026
A31G A60C	0.177
A54U G84U	0.0565
A54C U57A	0.0382
U55C U58G	≤ 0.026
U35A G59A G67A	≤ 0.026
A33G C75G	0.216
A33G C75U	0.275
A33G C75A	0.235

Variant	nonsense suppression
A54C G69C C75U U76G G85C	≤ 0.026
A30U U63A	0.157
A33G G61C	0.034
A33G G61U	0.119
A33G G61A	0.0709
A54C U63C	0.729
A54C U63A	0.377
A54C U63G	0.0506
U55A U71A	≤ 0.026
A54U A87G	0.867
A54C G65U	0.0425
U35A G73U G84C	≤ 0.026
A54U G65A	0.0335
C34G A74U	≤ 0.026
C34G U70G	≤ 0.026
A33C G61A A62G G73C	≤ 0.026
A54U C64U	0.0513
U55C G65A	0.0796
A31U G73C C81G	≤ 0.026
A33G G84U	0.222
U55A C64G	≤ 0.026
A33G U57A	≤ 0.026
